Measurements taken from the EternaBench riboswitch data.

System: MS2 coat protein
Experiment: apparent Kd, MS2 coat protein; higher = weaker binding; RNA-MaP array; FMN 200 µM where present
In short: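 Stalled E. coli RNA polymerase transcribed the designs on Illumina sequencing-chip clusters. SNAP-549-labelled MS2 coat protein was titrated from 0.7 or 1.5 nM, doubling to 3 µM, without and then with constant ligand, in 100 mM Tris-HCl pH 7.5, 80 mM KCl, 4 mM MgCl2, BSA, DTT, yeast tRNA and Tween-20. Per-cluster binding curves were fitted to green signal normalised to red-channel RNA signal and control-cluster median Fmax. The apparent Kd is the median of the filtered fits.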

[1] = designed as: ON switch for flavin mononucleotide, no ligand
[2] = ligand present: flavin mononucleotide, designed as: ON switch for flavin mononucleotide
[3] = designed as: OFF switch for flavin mononucleotide, no ligand
[4] = ligand present: flavin mononucleotide, designed as: OFF switch for flavin mononucleotide

| Sequence | apparent Kd [1] [µM] | apparent Kd [2] [µM] | apparent Kd [3] [µM] | apparent Kd [4] [µM] |
| --- | --- | --- | --- | --- |
| GCUGUCGCAUGAGGAUAUGGUCAGCUUUGCUGACCAGAAGGCAUGUCAAUAGACAUGAGGAUCACCCAUGUAGUAAAGACGGCU | 0.313 | 0.0324 | – | – |
| AAAAUCACAUGAGGAUCACCCAUGUACCGAGCUAGGGCUACAUAGGAUAUGACAAGUAUAGCUUGUCAGAAGGGUGAGUCUCGC | 0.166 | 0.258 | – | – |
| CUAUUUUGUGCCUCAUGUACAUGAGGAUCACCCAUGUUAACUUAGGAUAUAUUUAUAUUGUUAGAGUAGAAGGAAGUACAAUUU | – | – | 0.0302 | 0.0271 |
| UUGGCACAUGAGGAUCACCCAUGUUAGGAUAUUGUGGUAGAAACAGCUGGGAAACGCACGAGAAGGGACACACG | – | – | 0.0371 | 0.0555 |
| UUUUUACUUGCAGGAUAUGGAGACAUGAGGAUCACCCAUGUAUGAGGAGCUAAAUUAUGCUGUGGCCAGAAGGGUAUUGUUCUU | 0.0666 | 0.0588 | – | – |
| UUUUUAGCAGGAUAUAUCCACGACCACAUGAGGAUCACCCAUGUGGCCGCUUGAGGUUGUAUAGAAGGGCUUUUUU | – | – | 0.014 | 0.0148 |
| AAAGCUUCCGCCACAUGAGGAUCACCCAUGUCGUAACCGGGACAGGAUAUCCUCGAUGUAUUUGCGGAGAAGGGUCGCAGGUUA | 0.0771 | 0.147 | – | – |
| GUCCUCUCUGAGGAUAUUAUCUGGUUCGAUUGAUAAGAAGGCAGUACAUGAGGAUCACCCAUGUGGGUCGUCUG | – | – | 0.031 | 0.0837 |
| GUAGUUAGUAGAGGAUAUUAAUAUGUGUAAUAUUGAGAAGGUUACAUGAGGAUCACCCAUGUGAUCAAUCACUGUUAAGGUUGC | – | – | 0.00697 | 0.00706 |
| CAGAAGUCAGGAUAUCCUGCUCGUCACUUGCGUGAUGAGUAGGAGAAGGGACAUGAGGAUCACCCAUGUAAAGC | – | – | 0.0538 | 0.0652 |
| GGACGUCACAUCUACAUGAGGAUCACCCAUGUCAAAAGACAUGAGGAUAUGCUACCUAAUUGGUAGCAGAAGGCAUGGACGUCC | 1.07 | 0.0715 | – | – |
| GGUGCAGUGUAGAAGGCAGAUCUGAUUCAGAUCUGAGGAUAUACAUGAGGAUCACCCAUGUUAUGCACCAGCACGAGAGUGCAA | – | – | 0.00628 | 0.00876 |
| AGUCUCACUGAAGGAUAUGCAGGGUUUCAAGGGUUUCCUGCGACAUGAGGAUCACCCAUGUAAAUGCAGAAGGUCAGGACCCAA | – | – | 0.00663 | 0.0328 |
| AUCUUGAGAGGAUAUACAUGAGGAUCACCCAUGUUGCUAACACCAUGCGGUCAUUUGCGUAGAAGGCUCAUCCG | – | – | 0.0262 | 0.104 |
| CAGCGGGCAGGAUAUGCACCUUGAGACAAAUGUCUGUCCGGACAUGAGGAUCACCCAUGUAGAAGGGCCACGGA | – | – | 0.0554 | 0.0445 |
| GGGAAACAUGAGGAUCACCCAUGUCAGGAUAUGAUACUAUGUACUUCGGUACAUAGUAUCAGAAGGGACAUCAU | – | – | 0.0738 | 0.204 |
| UAUUAAUGCAAGGAUAUGCUAUUAAUUUAUUUUGCAGAAGGUGCAACAUGAGGAUCACCCAUGUUGGAGGGUAU | – | – | 0.022 | 0.0343 |
| UUAAAUCAUGUAGGAUAUGCAUGGCGAAGCUACGCAGAAGGACAUGAGGAUCACCCAUGUGCUAGCGUCUGAGUACAGAUGCAA | – | – | 0.0393 | 0.259 |
| UGUAUGGACAGAGGAUAUACGGAUAGGAUCUACUAUCCUCCUUAAAUAACAUGAGGAUCACCCAUGUAGAAGGCUGUCCAUACU | – | – | 0.0186 | 0.0435 |
| AGCUAGUCAGGAUAUACGAAAAUGUCAGAAGCUGAGAAGGGACAUGAGGAUCACCCAUGUAGAAGGGACUAGCA | – | – | 0.0575 | 0.299 |
| UAUGGUUAAGUCAGGAUAUACGUGCAGUUUUCUGAGUAGAAGGGACAUGAGGAUCACCCAUGUAUGGUAGUGUU | – | – | 0.0722 | 0.0736 |
| UAACCGCAGCAGAAGGGACGUCGGGUGGACUAGUCAGGAUAUGCAUGCCGGCAUAGACAUGAGGAUCACCCAUGUACGAGUGGC | 0.347 | 0.0876 | – | – |
| AGCUGGUGACAGCAUCGAGCUAAACAUGAGGAUCACCCAUGUAGAAGGCUGUACGGUUACCGUACAGAGGAUAUACAUAGCUCG | – | – | 0.00611 | 0.0063 |
| AUGGACGUCGUAGGAUAUGUAGGAUUCUCGUACAUGAGGAUCACCCAUGUUGACGUCGAGGUCGGACAGAAGGGCGGUGUCUAU | 0.0209 | 0.00865 | – | – |

| Sequence | apparent Kd [1] [µM] | apparent Kd [2] [µM] | apparent Kd [3] [µM] | apparent Kd [4] [µM] |
| --- | --- | --- | --- | --- |
| GUGCCUAUCUGAGGAUAUCAACGCACUUGAGCGUGAGAAGGCAGAGGUACAUGAGGAUCACCCAUGUCCUCCAUAAAAUAAAAG | – | – | 0.00665 | 0.0141 |
| UGCAGACGAGGAUAUGAUCAAUAAUACAUGAGGAUCACCCAUGUAAUACUGAUCCAUGGAUCAGAAGGCGUCUGCU | – | – | 0.0162 | 0.0246 |
| UUAGUUUUGCAAGGAUAUGUUUAUUUAUAGUUGCCUCUUACAUGAGGAUCACCCAUGUUUUACUUACAGAAGGUGCAAUGAUUU | – | – | 0.165 | 0.416 |
| UCCUACAUGGGAGGAUAUGGGACAUGAGGAUCACCCAUGUGAAAAUUAAAUAUGCCGAGAGGCAACUAGAAGGCCCAUGUAGGU | 0.0358 | 0.0192 | – | – |
| ACGGCAAUCAGAGGAUAUGGUUACAUGAGGAUCACCCAUGUCAAGGGUCUAAUUAGGUAUAACUACCAGAAGGCUGAAGGCCUA | – | – | 0.0561 | 0.0948 |
| AGCAGACGAGGAUAUAGAUUUAAGUACAUGAGGAUCACCCAUGUACACAUGUAUUUAGAUUUAGAAGGCGUCUGCU | – | – | 0.666 | 0.664 |
| AAUGAUUGAUGAGGAUAUUGUGGUGAAACACGACGAGAAGGCAUAUGUCACAUGAGGAUCACCCAUGUGAGCUUUGUGGAUAUA | – | – | 0.025 | 0.0289 |
| GAUUACAAGUAAGGAUAUGUAUAUGAAACAUAUACAGAAGGUACAUGAGGAUCACCCAUGUUCUUGCAGCGCGAAUAUGUAAUC | – | – | 0.0171 | 0.0211 |
| UGAUAGGACAGAGGAUAUACCGAUAGGAUCUACUAUCGAAGAAUCCUUACAUGAGGAUCACCCAUGUAGAAGGCUGUCCUAUCU | – | – | 0.0204 | 0.0296 |
| UCCUUGUAAGGAUAUCGACGGCUACUCAAUUAAGCCGAUGCUGAGAAGGUACAUGAGGAUCACCCAUGUCUGGU | – | – | 0.0521 | 0.275 |
| CAAAUUUGGUAAGGAUAUCCCACAUUAUUCUGACCCGUGCAAGCUACAUGAGGAUCACCCAUGUGGGAGAAGGUGCGUUAAAGA | – | – | 0.063 | 0.079 |
| AUGGGACAUGAGGAUCACCCAUGUUAGGAUAUCUCCUUAGUAACGAUCAGGCUAUAGGAGAGAAGGAACGGUCC | – | – | 0.258 | 0.272 |
| GAGGAACAUGAGGAUCACCCAUGUGAGGAUAUGCAUAGCGAGGUAGUAGAAGUUGAAUGCAGAAGGUACACGGA | – | – | 0.036 | 0.0303 |
| GUGACUUAUAGAGGAUAUUGACAUGAGGAUCACCCAUGUAUUUGGUAGUGUUCAAUGAAUUCUUGCGAGAAGGCUAUAAGACAC | – | – | 0.221 | 0.261 |
| GUCAGCUCGUGAGGAUAUACAAUACUGCUUCGGCAGUGUAUUAAGAUCACAUGAGGAUCACCCAUGUAGAAGGCACGAGCUGAU | – | – | 0.00788 | 0.0604 |
| GGAUGACAAAGUCAUCCAUUACGAACAUGAGGAUCACCCAUGUAGGAUAUGCUUCACAAAGUGAAGCAGAAGGACAUGUGUCUU | – | – | 0.0302 | 0.154 |
| CACAGGGCAGGAUAUACGAACAUGUCGCCAGAUGUCAUGGUACAUGAGGAUCACCCAUGUAGAAGGGCGUUGAU | – | – | 0.0505 | 0.0528 |
| UUUUAACAUGAGGAUCACCCAUGUGAGGAUAUCGAAAUUUAUAUUAAUAUUAUUAAAACGAGAAGGCACAUUUU | – | – | 0.0631 | 0.0828 |
| CCAUCAGCGAACGAUACGGUUGGACAUGAGGAUCACCCAUGUAGAAGGACAGGAGAAUAACGGCUGUAGGAUAUACAUUUAGUG | – | – | 0.0407 | 0.0339 |
| GCAGGUUAAGUCAGGAUAUACCUAUGGAUACAUAGGUAGAAGGGACAUGAGGAUCACCCAUGUGUCUCGCCUGC | – | – | 0.0878 | 0.148 |
| CGUGUUUCGUUGUAACCCAUUUACAUGAGGAUCACCCAUGUAGAGGAUAUAGGUCACCACGGUACCUAGAAGGCUGCAGGUGUG | – | – | 0.0303 | 0.041 |
| CCUUGGAUUGAGGAUAUAUGAACCUUUACGGUUGUAGAAGGCAGGACAUGAGGAUCACCCAUGUGGUGGCGCUC | – | – | 1.28 | 1.01 |
| GUGUAGGUAGGAUAUACAUGAGGAUCACCCAUGUGAAUAAGAUAGAAUAAGAUAAAGUGUAGAAGGGCUAGUGU | – | – | 0.0396 | 0.0319 |
| UUACUCAUGUAAGGAUAUGCAGCCGUUUCGGCUGCAGAAGGUACUAUAAUACAUGAGGAUCACCCAUGUCUUUUUAAAUUUUAC | 0.109 | 0.0352 | – | – |
